# Results from ChEMBL document CHEMBL4513216, “Probing the Open Global Health Chemical Diversity Library for Multistage-Active Starting Points for Next-Generation Antimalarials” (ACS Infect Dis, 2020).
# Assay: Toxicity liver stage against HepG2, at 10uM
# Assay type: cell-based
# Design: test concentration 10 uM, cell line HepG2-A16-CD81EGFP
# Conditions: human, HepG2-A16-CD81EGFP cells; read-out: INHIBITION
# Outline: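 Uninfected HepG2-A16-CD81EGFP cells, 3 × 10^3 per well, 1536-well, plated on prespotted compound at 10 μM final, parasite-free screening media added to match infected plates; puromycin 10 μM positive, DMSO 0.5% negative; run in parallel with 48 h PbLuc assay at 37 °C, 5% CO2; viability by CellTiter-Glo luminescence, normalized to controls.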
row,Compound,cytotoxicity at 10 µM
1,CS(=O)(=O)NCC1CCCCN1C(=O)c1csc(-c2ccsc2)n1 (stereo unspecified),-5.89%
2,O=C(c1cc(CC2(NCc3ccccc3)COC2)no1)N1CCCCC1,1.14%
3,CS(=O)(=O)c1ccc2c(c1)nc1n2[C@@H](CNCc2cccnc2)COC1,-2.68%
4,CCc1c(C)nc(-n2nc(-c3cccs3)cc2N)[nH]c1=O,-4.47%
5,CN(C)C(CNC(=O)NCCOc1ccccc1)c1ccco1 (stereo unspecified),-6.2%
6,O=C(C1CCOCC1)N1C[C@H](OCc2cccnc2)[C@H]2COC[C@H]21,1.99%
7,CC(=O)c1ccc(-n2ccc3nc(N4CCCC4)ncc3c2=O)cc1,1.45%
8,COCCNC(=O)c1nc(-c2ccc3cc[nH]c3c2)no1,-0.208%
9,COc1ccccc1CNc1ncnc2c1NC(=O)CN2,11.3%
10,CC(=O)N1CCOC(c2c(C(=O)NC(C)(C)C)sc3ccccc23)C1 (stereo unspecified),8%
11,Cc1ccc(C2CN(Cc3cccc4[nH]ccc34)CCO2)nc1 (stereo unspecified),-35.6%
12,Cn1ccc(C(=O)N2CCC(Cc3cnc4[nH]ccc4c3)C2)n1 (stereo unspecified),-5%
13,O=C(Nc1ccc(-c2csnn2)cc1)N1CCCC1,-3.8%
14,O=C(NCCc1ccncc1)c1cccc(S(=O)(=O)NC2CC2)c1,-151%
15,CN(C)c1ncccc1CNC(=O)CCNc1ncccn1,-2.22%
16,CCOCCC(=O)NC(c1noc(C)n1)c1ccccc1F (stereo unspecified),0.101%
17,NC(=O)CSc1ccccc1NCc1nc(C2CC2)no1,1.12%
18,O=C(Cn1cncn1)NCC1CCN(Cc2ccccc2Cl)CC1,-3.84%
19,NC(=O)C1CCN(c2ccc(C(=O)N3CCc4ccccc43)cn2)C1 (stereo unspecified),-1.29%
20,CNC(=O)c1cccnc1NCCOc1ccccc1,-4%
21,COCCNC1(c2ccc(Cl)cc2)CCOCC1,7.06%
22,CN(CCCNC(=O)c1cccc(OCC(N)=O)c1)CC(F)(F)F,-10.4%
23,Cn1cc(N2CCCC(Nc3ccc4c(c3)NC(=O)CC4)C2=O)cn1 (stereo unspecified),-1.61%

row,Compound,cytotoxicity at 10 µM
1,CC(NC(=O)c1cccc(CN2CCN(C)CC2)c1)c1ccccn1 (stereo unspecified),-13.5%
2,CN(Cc1cc(Br)cn1C)C(=O)c1ccsc1,-10%
3,CN(CCC#N)C(=O)CN1CCCC1c1cccs1 (stereo unspecified),-8.83%
4,COCCNC(=O)c1cc(OC)ccc1Br,-4.2%
5,O=C(NCc1ccccc1CO)Nc1ccc2c(c1)CCC2,3.09%
6,Cn1c(C2CC2)nc2cc(NC(=O)C3(O)CCCC3)ccc21,2.84%
7,N#CCCN(CCC#N)C(=O)c1ccc(OCC2CC2)cc1,-10.8%
8,O=C1CN(CCCNC(=O)Nc2ccccn2)CCN1,-10.1%
9,NC(=O)N1CCCC(C(=O)NCc2ccccc2OC(F)(F)F)C1 (stereo unspecified),1.01%
10,CC(C)c1nccn1C1CCCN(C(=O)c2ccn(C)c(=O)c2)C1 (stereo unspecified),7.35%
11,CCN(CC(F)(F)F)C(=O)C1CCCN(Cc2nc(C)c(C)o2)C1 (stereo unspecified),-4.05%
12,Cc1ccccc1OCCSc1nnc(CC2CCS(=O)(=O)C2)n1C (stereo unspecified),1.27%
13,O=C(NCCN1CCOCC1)c1cc(Cl)c2c(c1)OCCCO2,-5.29%
14,CC1CCN(C(=O)Cn2cc(I)cn2)CC1,2.19%
15,CN(Cc1ccc(Cl)s1)C(=O)c1ccccc1OCC(N)=O,-9.2%
16,Cc1cc(NC(=O)NCCc2ccc3c(c2)OCCO3)n(C)n1,-0.838%
17,Cc1cc(N(C)C)nc(N2CCN(Cc3nccn3C)CC2)n1,-4.05%
18,CSc1ccc(NC(=O)NCC2CCCO2)cc1F (stereo unspecified),-7.81%
19,Cn1cccc(NC(=O)COc2ccc(Br)cc2)c1=O,8.35%
20,O=c1c2cccnc2cnn1CC(O)c1cccc(Cl)c1 (stereo unspecified),-10.2%
21,CC(C)C(=O)NCCCNC(=O)Nc1cc(-c2ccccc2)ns1,20.3%
22,CCC(C)(C)C(=O)N1CCN(C2=NCC(C)S2)CC1 (stereo unspecified),-144%
23,Cc1occc1C(=O)N1CCC(C(O)c2ccc(F)cc2)CC1 (stereo unspecified),-2.69%

row,Compound,cytotoxicity at 10 µM
1,CC(=O)N(C)CCc1nc(-c2cc(C(N)=O)co2)cs1,-4.99%
2,CN(c1ccc(OCc2cnc(Cl)s2)cc1)S(C)(=O)=O,0.867%
3,CN1CCN(c2ccc(NC(=O)c3ccccn3)c(C(F)(F)F)c2)CC1,0.753%
4,Cc1ccc(-c2nn3c(nc2=O)-c2ccccc2NC3C(=O)O)cc1C (stereo unspecified),19.3%
5,Cc1ccc(NC(=O)N2CCCC(O)C2)c(Br)c1 (stereo unspecified),7.72%
6,Cc1nc(C2(NCC(=O)NCCc3cccs3)CCCC2)no1,-2.18%
7,COc1ncccc1C(=O)NCC1Cc2ccccc2O1 (stereo unspecified),-13.4%
8,CCc1nc(N2CCC3(CC2)CC(=O)N(Cc2ccc(Cl)cc2)C3)no1,4.48%
9,Cc1nccc(-c2ccccc2)c1C(=O)N1CC[C@](C)(O)C(C)(C)C1,-3.45%
10,Cc1ccsc1CCNC(=O)CCC(=O)NC1CCCC1,-2.98%
11,CCCc1nnc(N(C)CC2CCN(CC(C)C)CC2)o1,6.05%
12,Cn1nnnc1SCCNC(=O)C1CCN(C(=O)C2CC2)CC1,-5.95%
13,O=C1CCCN1CCc1noc(-c2ccsc2)n1,8.35%
14,CC(CNC(=O)c1cc(Cn2cnc3ccccc32)[nH]n1)N1CCCC1 (stereo unspecified),-4.62%
15,Cc1ccc2[nH]c(CN(C)c3cc(CN)nc(C)n3)nc2c1,1.69%
16,COc1ccccc1[C@@H]1CN(Cc2csc(C(C)=O)c2)C[C@H]1C(=O)O,-4.75%
17,O=C(c1cc(-c2ccco2)nc2c(Cl)cccc12)N1C[C@H]2CNC[C@H]2C1,-4.23%
18,CC(C)NC(=O)CNC(C)COc1ccccc1 (stereo unspecified),-5.66%
19,CCC(CNC(=O)c1cc(CC(C)C)nn1C)N(C)CC (stereo unspecified),-5.99%
20,Cn1cc(C#N)cc1C(=O)N1CCC2(CCCN(CC3CCC3)C2=O)C1 (stereo unspecified),-4.3%
21,CC1(CNS(=O)(=O)c2cccc(C(=O)N3CCSCC3)c2)COC1,-6.69%
22,CSc1ccc(CN2CCn3nc(CNC(C)=O)cc3C2)cc1,17.4%
23,O=C(O)[C@H]1C[C@H](C(=O)NCc2ccncc2)CN(CCC(F)(F)F)C1,-142%

row,Compound,cytotoxicity at 10 µM
1,O=C1CCCN1CCc1noc(-c2ccc(Cl)cc2)n1,7.9%
2,CCc1ccc(CN2C[C@@H](C(=O)O)[C@H](c3ccccc3OC)C2)o1,-13.9%
3,O=C(CCc1cc(O)no1)N1CCCC(COc2ccccc2F)C1 (stereo unspecified),0.296%
4,CN(Cc1n[nH]c2c1CCCCC2)C(=O)c1cc(-c2cccn2C)n[nH]1,3.02%
5,O=C1NCCCC[C@@H]1Nc1ccc(-c2nc(C3CC3)no2)cn1,2.87%
6,CN(C)CCNC(=O)c1ccc(OC2CCN(C(=O)CO)CC2)c(Cl)c1,-2.43%
7,O=C(O)[C@@H]1CN(C(=O)CSCC2CC2)C[C@H]1c1ccccn1,5.35%
8,CCn1c(N)nc2cc(C(=O)N3CCN(c4ccncc4)CC3)cnc21,-8.3%
9,CCCOc1ccc(OCCN2CCOCS2(=O)=O)cc1,5.56%
10,CCn1c(C)nnc1SCCNC(=O)CC1CCc2ccccc21 (stereo unspecified),-1.26%
11,Cc1ccc(CSc2nc(N)cc(NCC(=O)N3CCNCC3)n2)cc1,-4.62%
12,Cc1ccc2nc(-c3nc4c([nH]3)CCCNC4=O)cn2c1,4.42%
13,O=C1N(C2CCCCC2)CCCC12CCN(S(=O)(=O)c1cccnc1)C2 (stereo unspecified),6%
14,CC[C@@]1(O)CCN(C(=O)c2ccc(-c3cccc(F)c3)cc2)C[C@H]1O,-5.68%
15,CCNC(=O)[C@@H]1C[C@H](NC(=O)c2ccccc2C#N)CN1CCCSC,-12.7%
16,COc1c(C2CCCN2C(=O)CCNc2ncccn2)c(C)nn1C (stereo unspecified),-5.1%
17,CCc1ccc(C(=O)NCCNc2ncccn2)cc1,0.364%
18,CCc1nc(CN2CCN(C(=O)c3cncnc3CC)CC2)cs1,-11.4%
19,c1ccc2oc(CN3CCCC3c3noc(C4CC4)n3)nc2c1 (stereo unspecified),-4.04%
20,O=C(CN1CC(n2cccn2)C1)NCCC1=CCCCC1,-8.25%
21,O=C(CN1CCCCC1Cn1cncn1)NCCc1ccsc1 (stereo unspecified),-6.19%
22,Cn1cc(-c2nc(CN3CCCCC3Cn3cncn3)cs2)cn1 (stereo unspecified),-17.4%
23,Cc1nc(C)n(CC2CCCN2CCOc2ccccc2F)n1 (stereo unspecified),-3.21%

row,Compound,cytotoxicity at 10 µM
1,Cc1cnn(CC(C)NCc2ccc(OCc3noc(C)n3)cc2)c1 (stereo unspecified),1.16%
2,Cc1ccc(-c2ncc(C(=O)NCCNC(=O)C3CC3)s2)c(C)c1,-23.8%
3,Cc1ccc(N2CCCC(NCc3c(C)noc3C)C2)nn1 (stereo unspecified),-5.88%
4,NC(Cc1nc(-c2ccccc2)no1)c1ccccc1 (stereo unspecified),-5.08%
5,Cn1ccnc1CN1CCc2ncnc(N3CCCC3)c2CC1,-142%
6,CC1c2ncc(CNC(=O)C3CC3)n2CCN1Cc1ccccn1 (stereo unspecified),8.18%
7,CCN1CC[C@@]2(C(=O)N(C)C)CCN(S(=O)(=O)c3ccccc3)CC[C@@H]12,1.26%
8,CO[C@@H]1CCN(C2CCOCC2)C[C@@H]1Cc1ccccc1,-4.87%
9,c1csc(CN2CCC3(CCCN(c4nncs4)C3)C2)n1 (stereo unspecified),-144%
10,Cc1ccc2c(n1)N(CCn1cccn1)CCN(C1CCOCC1)C2,-2.83%
11,Cn1cccc1C(=O)N1CCCCC12CC(=O)N(c1cccnc1)C2 (stereo unspecified),-1.91%
12,CN1CCN(C(=O)c2ncn3c2CN(C)S(=O)(=O)c2ccccc2-3)CC1,-153%
13,c1csc(N2[C@H](Cn3cncn3)C[C@@H]3CNCC[C@@H]32)n1,-142%
14,CCN1CC2(CNCCN(C(=O)Nc3ccccc3)C2)CC1=O (stereo unspecified),0.346%
15,COCc1nn(CC2CC2)c2c1CN(Cc1cncn1C)CC2,3.94%
16,Cc1noc(C)c1CN1C(=O)[C@@H]2CC[C@H]1CN(Cc1cccc(O)c1)C2,4.42%
17,CC(=O)c1ccc(C(=O)N2C[C@H]3CC[C@@H](C2)N(CC2CCC2)C3)s1,-5.79%
18,CN1C(=O)[C@@H]2CC[C@H]1CN(C(=O)c1nnc3n1CCCCC3)C2,-6.34%
19,CCn1cc(-n2cc3nc(N4CCC(C)CC4)[nH]cc-3c2=O)cn1,6.97%
